Test results from ChEMBL document CHEMBL1135620, “Cyclosporins: structure-activity relationships for the inhibition of the human FPR1 formylpeptide receptor” (J Med Chem, 2002).

Target: T1, fMet-Leu-Phe receptor (Homo sapiens) (UniProt P21462)
T1 sequence (whole entry): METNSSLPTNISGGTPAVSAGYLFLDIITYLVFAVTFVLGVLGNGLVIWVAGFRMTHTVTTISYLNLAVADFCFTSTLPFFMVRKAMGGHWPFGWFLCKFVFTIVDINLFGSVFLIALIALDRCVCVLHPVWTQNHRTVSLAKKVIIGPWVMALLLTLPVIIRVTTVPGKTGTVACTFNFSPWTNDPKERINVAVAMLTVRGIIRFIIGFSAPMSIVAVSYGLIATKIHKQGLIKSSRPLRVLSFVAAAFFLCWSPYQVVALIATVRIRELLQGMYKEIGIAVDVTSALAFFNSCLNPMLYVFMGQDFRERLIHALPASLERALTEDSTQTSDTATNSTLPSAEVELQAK
Assay: Inhibitory activity against Human formylpeptide receptor (FPR) of human leukemia HL-60 cells
Type: cell-based
Summary of the method: (§1)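 HL-60 cells differentiated 48 h with 0.2 mM dibutyryl cAMP, washed, then treated with 5 μM cytochalasin B (5–10 min, 37 °C). Stimulated 10 min with 30 nM f-MLF. N-acetyl-β-D-glucosaminidase release read at 410 nm on p-nitrophenyl substrate after spontaneous-release subtraction. Duplicate wells; IC20/IC50 as mean ± SD of independent experiments.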

Compound | IC20 [µM]
CC/C=C/C[C@@H](C)[C@@H](O)[C@H]1C(=O)N[C@@H](CC)C(=O)N(C)[C@@H](Cc2ccccc2)C(=O)N(C)[C@H](CC(C)C)C(=O)N[C@H](C(C)C)C(=O)N(C)[C@H](CC(C)C)C(=O)N[C@@H](C)C(=O)N[C@H](C)C(=O)N(C)[C@@H](CC(C)C)C(=O)N(C)[C@@H](CC(C)C)C(=O)N(C)[C@@H](C(C)C)C(=O)N1C | > 10
CC[C@@H]1NC(=O)[C@H]([C@H](O)[C@H](C)C/C=C/CO)N(C)C(=O)[C@H](C(C)C)N(C)C(=O)[C@H](CC(C)C)N(C)C(=O)[C@H](CC(C)C)N(C)C(=O)[C@@H](C)NC(=O)[C@H](C)NC(=O)[C@@H](CC(C)C)N(C)C(=O)[C@@H](C(C)C)NC(=O)[C@@H](CC(C)C)N(C)C(=O)CN(C)C1=O | > 10
CC/C=C/C[C@@H](C)[C@@H](O)[C@H]1C(=O)N[C@@H](C(C)C)C(=O)N(C)CC(=O)N(C)[C@H](CC(C)C)C(=O)N[C@H](C(C)C)C(=O)N(C)[C@H](CC(C)C)C(=O)N[C@@H](C)C(=O)N[C@H](C)C(=O)N(C)[C@@H](CC(C)C)C(=O)N(C)[C@@H](CC(C)C)C(=O)N(C)[C@@H](C(C)C)C(=O)N1C | 3.9
C/C=C/C[C@@H](C)[C@@H](O)[C@H]1C(=O)N[C@@H]([C@@H](C)O)C(=O)NCC(=O)N(C)[C@H](CC(C)C)C(=O)N[C@@H](CC(C)C)C(=O)N(C)[C@H](CC(C)C)C(=O)N[C@@H](C)C(=O)N[C@](O)(C(C)C)C(=O)N(C)[C@@H](CC(C)C)C(=O)N[C@@H](CC(C)C)C(=O)N(C)[C@@H](C(C)C)C(=O)N1C | 0.13
C/C=C/C[C@@H](C)[C@@H](O)[C@H]1C(=O)N[C@@H](CC)C(=O)N(C)CC(=O)N(C)[C@H](CC(C)C)C(=O)N[C@H](C(C)C)C(=O)N(C)[C@H](CC(C)C)C(=O)N[C@@H](C)C(=O)N[C@H](C)C(=O)N(C)[C@@H](CC(C)C)C(=O)N(C)[C@@H](CC(C)C)C(=O)N(C)[C@@H](C)C(=O)N1C | 0.31
CC/C=C/C[C@@H](C)[C@@H](O)[C@H]1C(=O)N[C@@H](CC)C(=O)N(C)CC(=O)N(C)[C@@H](C(C)C)C(=O)N[C@H](C(C)C)C(=O)N(C)[C@H](CC(C)C)C(=O)N[C@@H](C)C(=O)N[C@H](C)C(=O)N(C)[C@@H](CC(C)C)C(=O)N(C)[C@@H](CC(C)C)C(=O)N(C)[C@@H](C(C)C)C(=O)N1C | 1.44
CC/C=C/C[C@@H](C)[C@@H](O)[C@H]1C(=O)N[C@@H](CC)C(=O)N(C)CC(=O)N(C)[C@H](CC(C)C)C(=O)N[C@H](C(C)C)C(=O)N(C)[C@H](CC(C)C)C(=O)N[C@@H](CC)C(=O)N[C@H](C)C(=O)N(C)[C@@H](CC(C)C)C(=O)N(C)[C@@H](CC(C)C)C(=O)N(C)[C@@H](C(C)C)C(=O)N1C | > 10
C/C=C/C[C@@H](C)[C@@H](O)[C@H]1C(=O)N[C@@H](CC)C(=O)N(C)CC(=O)N(C)[C@H](CC(C)C)C(=O)N[C@H](C(C)C)C(=O)N(C)[C@H](CC(C)C)C(=O)N[C@@H](C)C(=O)N[C@H](C)C(=O)N[C@@H](CC(C)C)C(=O)N(C)[C@@H](CC(C)C)C(=O)N(C)[C@@H](C(C)C)C(=O)N1C | 0.53
C/C=C/C[C@@H](C)[C@@H](O)[C@H]1C(=O)N[C@@H](CCC)C(=O)N(C)CC(=O)N(C)[C@H](CC(C)C)C(=O)N[C@@H](CC(C)C)C(=O)N(C)[C@H](CC(C)C)C(=O)N[C@@H](C)C(=O)N[C@H](C)C(=O)N(C)[C@@H](CC(C)C)C(=O)N(C)[C@@H](CC(C)C)C(=O)N(C)[C@@H](C(C)C)C(=O)N1C | 8.9
C/C=C/C[C@@H](C)[C@@H](O)[C@H]1C(=O)N[C@@H]([C@@H](C)O)C(=O)N(C)CC(=O)N[C@@H](C(C)C)C(=O)N[C@H](C(C)C)C(=O)N(C)[C@H](CC(C)C)C(=O)N[C@@H](C)C(=O)N[C@H](C)C(=O)N(C)[C@@H](CC(C)C)C(=O)N(C)[C@@H](CC(C)C)C(=O)N(C)[C@@H](C(C)C)C(=O)N1C | > 10
CC(C)C[C@@H]1C(=O)N[C@@H](C(C)C)C(=O)N(C)[C@H](CC(C)C)C(=O)N[C@@H](C)C(=O)N[C@H](C)C(=O)N(C)[C@@H](CC(C)C)C(=O)N(C)[C@@H](CC(C)C)C(=O)N(C)[C@@H](C(C)C)C(=O)N(C)[C@@H](CC(C)C)C(=O)N[C@@H](C(C)C)C(=O)N(C)CC(=O)N1C | 4.2
CC[C@@H]1NC(=O)[C@H](CC(C)C)N(C)C(=O)[C@H](C(C)C)N(C)C(=O)[C@H](CC(C)C)N(C)C(=O)[C@H](CC(C)C)N(C)C(=O)[C@@H](C)NC(=O)[C@H](C)NC(=O)[C@@H](CC(C)C)N(C)C(=O)[C@@H](C(C)C)NC(=O)[C@@H](CC(C)C)N(C)C(=O)CN(C)C1=O | > 10
C/C=C/C[C@@H](C)[C@@H](O)[C@H]1C(=O)N[C@@H]([C@@H](C)O)C(=O)N(C)CC(=O)N(C)[C@H](CC(C)C)C(=O)N[C@@H](CC(C)C)C(=O)N(C)[C@H](CC(C)C)C(=O)N[C@@H](C)C(=O)N[C@H](C)C(=O)N(C)[C@@H](CC(C)C)C(=O)N[C@@H](C)C(=O)N(C)[C@@H](C(C)C)C(=O)N1C | 0.8
C/C=C/C[C@@H](C)[C@@H](O)[C@H]1C(=O)N[C@@H]([C@@H](C)O)C(=O)N(C)CC(=O)N[C@@H](CC(C)C)C(=O)N[C@@H](CC(C)C)C(=O)N(C)[C@H](CC(C)C)C(=O)N[C@@H](C)C(=O)N[C@](O)(C(C)C)C(=O)N(C)[C@@H](CC(C)C)C(=O)N[C@@H](CC(C)C)C(=O)N(C)[C@@H](C(C)C)C(=O)N1C | 0.14
CC[C@@H]1NC(=O)[C@H](CC2CCCCC2)N(C)C(=O)[C@H](C(C)C)N(C)C(=O)[C@H](CC(C)C)N(C)C(=O)[C@H](CC(C)C)N(C)C(=O)[C@@H](C)NC(=O)[C@H](C)NC(=O)[C@@H](CC(C)C)N(C)C(=O)[C@@H](C(C)C)NC(=O)[C@@H](CC(C)C)N(C)C(=O)CN(C)C1=O | 1.69
C/C=C/C[C@@H](C)[C@@H](O)[C@H]1C(=O)N[C@@H](CC)C(=O)N(C)CC(=O)N[C@@H]([C@@H](C)CC)C(=O)N[C@H](C(C)C)C(=O)N(C)[C@H](CC(C)C)C(=O)N[C@@H](C)C(=O)N[C@H](C)C(=O)N(C)[C@@H](CC(C)C)C(=O)N(C)[C@@H](CC(C)C)C(=O)N(C)[C@@H](C(C)C)C(=O)N1C | 2.8
CC/C=C/C[C@@H](C)[C@@H](O)[C@H]1C(=O)N[C@@H](CC)C(=O)N(C)CC(=O)N(C)[C@@H](CC(C)(C)O)C(=O)N[C@H](C(C)C)C(=O)N(C)[C@H](CC(C)C)C(=O)N[C@@H](C)C(=O)N[C@H](C)C(=O)N(C)[C@@H](CC(C)C)C(=O)N(C)[C@@H](CC(C)C)C(=O)N(C)[C@@H](C(C)C)C(=O)N1C | 1.7
C/C=C/C[C@@H](C)[C@@H](O)[C@H]1C(=O)N[C@@H]([C@@H](C)O)C(=O)N(C)CC(=O)N(C)[C@H](CC(C)C)C(=O)N[C@@H](CC(C)C)C(=O)N(C)[C@H](CC(C)C)C(=O)N[C@@H](C)C(=O)N[C@H](C)C(=O)N(C)[C@@H](CC(C)C)C(=O)N[C@@H](CC(C)C)C(=O)N(C)[C@@H](C(C)C)C(=O)N1C | 0.2
C/C=C/C[C@@H](C)[C@@H](O)[C@H]1C(=O)N[C@@H](CC)C(=O)N(C)CC(=O)N[C@@H](C(C)C)C(=O)N[C@H](C(C)C)C(=O)N(C)[C@H](CC(C)C)C(=O)N[C@@H](C)C(=O)N[C@H](C)C(=O)N(C)[C@@H](CC(C)C)C(=O)N(C)[C@@H](CC(C)C)C(=O)N(C)[C@@H](C(C)C)C(=O)N1C | > 10
CC[C@@H]1NC(=O)[C@H](C2CCCCC2C)N(C)C(=O)[C@H](C(C)C)N(C)C(=O)[C@H](CC(C)C)N(C)C(=O)[C@H](CC(C)C)N(C)C(=O)[C@@H](C)NC(=O)[C@@H](C)NC(=O)[C@@H](CC(C)C)N(C)C(=O)[C@@H](C(C)C)NC(=O)[C@@H](CC(C)C)N(C)C(=O)CN(C)C1=O (stereo partly specified) | > 10
C/C=C/C[C@@H](C)[C@@H](O)[C@H]1C(=O)N[C@@H](C(C)C)C(=O)N(C)CC(=O)N(C)[C@H](CC(C)C)C(=O)N[C@H](C(C)C)C(=O)N(C)[C@H](CC(C)C)C(=O)N[C@@H](C)C(=O)N[C@H](C)C(=O)N(C)[C@@H](CC(C)C)C(=O)N[C@@H](CC(C)C)C(=O)N(C)[C@@H](C(C)C)C(=O)N1C | 1.4
C/C=C/C[C@@H](C)[C@@H](O)[C@H]1C(=O)N[C@@H]([C@@H](C)O)C(=O)N(C)CC(=O)N(C)[C@H](CC(C)C)C(=O)N[C@H](C(C)C)C(=O)N(C)[C@H](CC(C)C)C(=O)N[C@@H](C)C(=O)N[C@H](C)C(=O)N(C)[C@@H](CC(C)C)C(=O)N(C)[C@@H](CC(C)C)C(=O)N[C@@H](C(C)C)C(=O)N1C | 6.4
C/C=C/C[C@@H](C)[C@@H](O)[C@H]1C(=O)N[C@@H](CC)C(=O)N(C)CC(=O)N(C)[C@H](CC(C)C)C(=O)N[C@H](C(C)C)C(=O)N(C)[C@H](CC(C)C)C(=O)N[C@@H](C)C(=O)N[C@H](C)C(=O)N(C)[C@@H](CC(C)C)C(=O)N(C)[C@@H](CC(C)C)C(=O)N[C@@H](C(C)C)C(=O)N1C | 3.8

Target: T2, fMet-Leu-Phe receptor (Homo sapiens, UniProt P21462)
T2 sequence (P21462 whole entry): T1 sequence (whole entry)
Assay: Inhibitory activity against human formylpeptide receptor (FPR) of human leukemia HL-60 cells
Type: cell-based
Summary of the method: as §1

Compound | IC50 [µM]
C/C=C/C[C@@H](C)C[C@H]1C(=O)N[C@@H](CC)C(=O)N(C)CC(=O)N(C)[C@@H](CC(C)C)C(=O)N[C@@H](C(C)C)C(=O)N(C)[C@@H](CC(C)C)C(=O)N[C@@H](C)C(=O)N[C@H](C)C(=O)N(C)[C@@H](CC(C)C)C(=O)N(C)[C@@H](CC(C)C)C(=O)N(C)[C@@H](C(C)C)C(=O)N1C | > 10
C/C=C/C[C@@H](C)[C@@H](O)[C@H]1C(=O)N[C@@H](CCC)C(=O)N(C)CC(=O)N(C)[C@@H](CC(C)C)C(=O)N[C@@H](CCC)C(=O)N(C)[C@@H](CC(C)C)C(=O)N[C@@H](C)C(=O)N[C@H](C)C(=O)N(C)[C@@H](CC(C)C)C(=O)N(C)[C@@H](CC(C)C)C(=O)N(C)[C@@H](C(C)C)C(=O)N1C | 3.4
C/C=C/C[C@@H](C)[C@@H](O)[C@H]1C(=O)N[C@@H]([C@@H](C)O)C(=O)NCC(=O)N(C)[C@@H](CC(C)C)C(=O)N[C@@H](CC(C)C)C(=O)N(C)[C@@H](CC(C)C)C(=O)N[C@@H](C)C(=O)N[C@](O)(C(C)C)C(=O)N(C)[C@@H](CC(C)C)C(=O)N[C@@H](CC(C)C)C(=O)N(C)[C@@H](C(C)C)C(=O)N1C | 0.3
